The list is not random: actives were taken first. Their share in the collection is about 1.4%.
EBNA-1 inh: EBNA-1 DNA-binding inhibitors, primary screen, biochemical, fluorescence polarization. hit rate 0.34% among 300,000. inhibition, % at 14.8 µM. AID 1950, 2009; in the data active means inhibition above about 28%
Fh CTSL1 inh: Fasciola hepatica cathepsin L1 inhibitors, primary screen, counter-screen for PFM18AAP inhibitor project, biochemical, QFRET, fluorogenic peptide substrate; recombinant F. hepatica cathepsin L1, Z-Leu-Arg-MCA fluorescence; inhibition, % at 5.96 µM; hit rate 0.49% among 300,000; AID 1906, 2009;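 active means inhibition above the mean of all tested compounds plus 3 SD, set per screening campaign, cut at about 17% in these data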
NS3 helicase inh: inhibitors of HCV NS3 helicase, primary screen, biochemical, Cy5 molecular beacon fluorescence; Hepatitis C virus NS3 helicase; NS3 helicase DNA unwinding; inhibition, % at 10.9 µM; hit rate 0.56% among 290,000; AID 1800, 2009;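 active means inhibition above the mean of all tested compounds plus 3 SD, set per campaign, cut at about 35% in these data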
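Measured by: Cy5 fluorescence, 0 and 60 min reads / Assay system: NS3 helicase fragment of HCV / Control set: low DMSO, high thioflavine S at 110 µM / Times: 1 h reaction at 25 °C, ATP-initiated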
ZTA DNA inh: blocks Epstein-Barr virus ZTA, an EBNA-1 counter-screen | ZTA-DNA binding, fluorescence polarization | AID 2234 | hit rate 0.15% among 320,000 | inhibition, % at 11 µM; in the data active means inhibition above about 33%
Target sequence (P03206 whole entry, looked up): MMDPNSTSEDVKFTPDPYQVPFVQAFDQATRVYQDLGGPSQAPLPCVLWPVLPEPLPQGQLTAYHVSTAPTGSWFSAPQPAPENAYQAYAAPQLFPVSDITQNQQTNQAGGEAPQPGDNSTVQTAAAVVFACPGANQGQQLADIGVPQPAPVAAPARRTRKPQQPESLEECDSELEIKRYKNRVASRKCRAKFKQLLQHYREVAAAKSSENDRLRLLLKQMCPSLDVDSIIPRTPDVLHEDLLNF
EBNA-1 confirm: EBNA-1 DNA-binding inhibitors, retest, confirmation, biochemical, fluorescence polarization, triplicate; shares compounds with EBNA-1 inh; Recombinant EBNA-1 DBD, Cy5-DNA fluorescence polarization; inhibition, % at 14.8 µM; hit rate 35% among 830; AID 2292, 2010;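 active means mean inhibition across replicates above a set limit taken from the earlier primary screen, cut at about 28% in these data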
ZTA DNA inh trip: EBV Zta DNA binding inhibitors, counter-screen for EBNA-1 inhibitor project, biochemical, fluorescence polarization, triplicate | shares compounds with EBNA-1 inh | inhibition, % at 11.1 µM | Zta-ZRE DNA binding, Cy5 fluorescence polarization | 830 tested, under 10 active | AID 2328, 2010;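 active means mean inhibition over triplicates above a set limit taken from the primary EBNA-1 screen, cut at about 37% in these data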;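 further: purified full length Zta protein with Cy5 labeled ZRE DNA probe; inhibitors lower polarization by freeing the labeled DNA probe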
A number is an active result; 0 = inactive; - = no result given.

SMILES	EBNA-1 inh	Fh CTSL1 inh	NS3 helicase inh	ZTA DNA inh	EBNA-1 confirm	ZTA DNA inh trip
Cc1ccc(C(C(=O)NCC2CCCO2)N(Cc2ccccc2F)C(=O)Cn2nnc(-c3cccs3)n2)cc1 (centres undefined)	36.6	0	0	0	0	0
CCOC(=O)Nc1ccccc1C(=O)Nc1cc(C)cc(C)c1	0	0	0	0	-	-
O=C(CN1c2cccc3cccc(c23)S1(=O)=O)N1CCN(c2ccc(F)cc2)CC1	-	-	-	0	-	-
O=C(N/N=C/c1ccc(-c2ccc(S(=O)(=O)Nc3ncccn3)cc2)o1)c1cc2ccccc2cc1O	32.3	0	0	0	46.0	40.9
O=C(Cn1nnc(-c2ccccc2NC(=O)c2cccs2)n1)Nc1ccccc1	27.6	0	0	0	47.3	0
COc1cccc(C(c2c(O)nc(SC)n(C)c2=O)c2c(O)nc(SC)n(C)c2=O)c1	0	0	0	0	-	-
Cc1ccc(C(=O)N/C(=C\c2ccc(F)cc2)C(=O)NCc2ccncc2)cc1	0	0	0	0	-	-
O=C(CCC(=O)NNC(=O)Cc1ccccc1)NCc1ccccc1	0	0	0	0	-	-
CCN(CC)c1ccc(/C=N/NC(=O)c2ccc3nc[nH]c3c2)cc1	0	0	0	0	-	-
Cc1ccc(NC(=O)c2sc3ncn(CC(=O)N4CCN(c5ccccn5)CC4)c(=O)c3c2C)cc1Cl	31	0	0	0	0	0
C=CCn1c(=NC(=O)c2cc(-c3cccs3)nc3ccccc23)sc2cc(S(N)(=O)=O)ccc21	28.8	0	0	0	0	0
CCN1C(=O)c2cccc3c(S(=O)(=O)Nc4ccc(OC)cc4OC)ccc1c23	32.2	0	0	0	0	0
COc1ccc(C(=O)Nc2ccccc2-c2nnn(CC(=O)NCc3ccco3)n2)cc1	54.3	0	0	0	0	0
CCOC(=O)c1ccc(N=Cc2nc3ccccc3n2C)cc1	0	0	0	0	-	-
Cc1cccc(C(=O)N/N=C/c2ccc(OC3CSC3)cc2)c1	35	0	0	0	0	0
CCOc1ccc(N(CC(=O)N/N=C(\C)c2cccc(NC(C)=O)c2)S(=O)(=O)c2ccccc2)cc1	53	0	0	0	0	0
C=C(C)C(=O)Oc1ccc(N2C(=O)CCC2=O)cc1	0	0	0	0	-	-
COc1ccc(-c2sccc2C(C)C(=O)O)cc1 (centres undefined)	0	0	0	0	-	-
COc1ccc(OC)c2[nH]c(=O)c(CCNC(=O)c3ccc(S(=O)(=O)N(C)C)cc3)cc12	0	0	0	0	-	-
CCn1c(SCC(=O)NCCc2ccccc2)nc2c([nH]c3ccccc32)c1=O	41.8	0	0	0	0	0
CCC(=O)NC(=S)Nc1ccc(NC(=O)c2ccc(C)c([N+](=O)[O-])c2)cc1	43.2	0	0	0	32.7	0
Cc1ccc(S(=O)(=O)N(C(=N)N)c2nc(N(C)C)nc(N(C)C)n2)cc1	30.6	0	0	0	0	0
COc1ccccc1C(=O)Nc1ccc(-c2nnn(CC(=O)NCc3ccco3)n2)cc1	42.0	0	0	0	51.9	0
COc1ccc2[nH]c3nc(SCc4nnc(-c5ccc(C)cc5)o4)nnc3c2c1	55	0	0	0	40	0
CCc1nn(-c2ccccc2)c(=S)c2ccccc12	35	0	0	0	0	0
SMILES	EBNA-1 inh	Fh CTSL1 inh	NS3 helicase inh	ZTA DNA inh	EBNA-1 confirm	ZTA DNA inh trip
CN(C)C(=O)c1cc2cc([N+](=O)[O-])ccc2s1	0	0	0	0	-	-
O=C(COC(=O)c1c2c(nc3ccccc13)/C(=C\c1cccs1)CCC2)Nc1ccccc1	0	0	0	0	-	-
COc1ccc(CNc2nc(NCc3ccc(OC)cc3)c3[nH]cnc3n2)cc1	39.2	0	-	0	0	0
COC(=O)c1ccc(COc2ccccc2/C=N/NS(=O)(=O)c2ccc(C)cc2)cc1	67	0	0	0	29	0
COc1ccc(/C=C2\CCC(C3CCCC3)C2=O)c(OC)c1OC (centres undefined)	0	0	0	0	-	-
CC(=O)N1CCN=C1SCc1ccc(C(F)(F)F)cc1	40.5	0	0	0	0	0
COc1ccc(S(=O)(=O)Nc2cc(Sc3ncn[nH]3)c(O)c3ccccc23)cc1	-	-	0	-	-	-
Cc1sc2nc(SCC(=O)NCc3ccco3)n(Cc3ccccc3)c(=O)c2c1C	0	0	0	0	-	-

Source: PubChem (The Scripps Research Institute Molecular Screening Center)
